ChEMBL document CHEMBL4007470, “Discovery of a 2'-fluoro-2'-C-methyl C-nucleotide HCV polymerase inhibitor and a phosphoramidate prodrug with favorable properties” (Bioorg Med Chem Lett, 2017)
In brackets after ≈: the same amount, converted by molar mass. Each block holds one compound with its values, some of them ahead of it.

Legend:
[1] = Solubility of the compound in pH 7.4 solution; assay type: physicochemical
How it was run: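 Solubility measured at pH 7.4 using amorphous material.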

[2] = Prodrug activation in Syrian golden hamster liver assessed as triphosphate metabolite formation at 5 mg equivalents/kg, po after 1 hr by LC-MS/MS analysis; assay type: ADME, organism-based, Mesocricetus auratus; details: in vivo
How it was run: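 Golden Syrian hamsters (groups of 12) dosed orally at 5 mg-eq/kg in EtOH/PEG400/water buffered with 50 mM pH 4 citrate. Livers harvested under isoflurane at 1 h and extracted in cold KOH/EDTA/70% MeOH with Cl-ATP. Triphosphate measured by LC/MS/MS, with endogenous ATP checked for sample stability.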

[3] = Fraction absorbed in Beagle dog at 5 mg/kg, po; assay type: ADME, organism-based, Canis lupus familiaris; details: in vivo, read-out: Fabs
How it was run: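 Male beagle dogs dosed orally at 5 mg/kg. Fraction absorbed determined by portal vein sampling.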

[4] = Permeability of the compound from apical to basolateral side in human Caco2 cells at 10 uM; assay type: ADME, cell-based, Caco-2; details: Caco-2, read-out: permeability
How it was run: (§1)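 Caco-2 permeability at 10 μM compound, measured in apical-to-basolateral and basolateral-to-apical directions.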

Plasma = experiment: Stability in rat plasma at 2 uM up to 4 hrs by LC-MS/MS analysis; assay type: ADME, cell-free
How it was run: (§2)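 Compound at 2 μM incubated in plasma at 37 °C for up to 4 h. Aliquots quenched with 9 volumes of acetonitrile containing internal standard, then centrifuged. Supernatant analysed by LC-MS/MS.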

[5] = Permeability of the compound from basolateral to apical side in human Caco2 cells at 10 uM; assay type: ADME, cell-based, Caco-2; details: Caco-2, read-out: permeability; how it was run: as §1
[6] = Inhibition of human RNA polymerase-2
[7] = Prodrug activation in human HuH7 cells infected with HCV genotype 1b assessed as ((2R,3R,4R,5S)-5-(4-aminopyrrolo[1,2-f][1,2,4]triazin-7-yl)-4-fluoro-3-hydroxy-4-methyltetrahydrofuran-2-yl)methyl tetrahydrogen triphosphate level per million cells at 10 uM after 2 to 24 hrs by LC-MS/MS analysis; assay type: cell-based; details: huh-7, 10 µM
How it was run: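 HCV genotype 1b replicon Huh-7 cells (DMEM with glutaMAX, 10% heat-inactivated FBS, penicillin-streptomycin, G418) grown to confluency (0.88×10^6 cells/well), exposed continuously to prodrug at 10 μM for up to 24 h; washed in ice-cold saline, extracted into 70% methanol overnight, dried, resuspended in 1 mM ammonium phosphate pH 8.5; triphosphate quantified by LC-MS/MS; LLOQ 0.137 pmol/million cells; duplicate wells, single experiment.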

Hepatitis C virus [8] = experiment: Antiviral activity against HCV genotype 1b infected in human HuH7 cells by luciferase reporter gene assay; assay type: functional, cell-based, Hepacivirus hominis
How it was run: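 Luciferase-reporter genotype 1b subgenomic replicon in Huh-7 cells; EC50 is concentration giving 50% inhibition. Values are averages of at least three repeats.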

[9] = Prodrug activation in human HuH7 cells infected with HCV genotype 1b assessed as ((2R,3R,4R,5S)-5-(4-aminopyrrolo[1,2-f][1,2,4]triazin-7-yl)-4-fluoro-3-hydroxy-4-methyltetrahydrofuran-2-yl)methyl tetrahydrogen monophosphate level at 10 uM after 2 to 24 hrs by LC-MS/MS analysis; assay type: cell-based; details: huh-7, 10 µM
[10] = Prodrug activation in human HuH7 cells infected with HCV genotype 1b assessed as ((2R,3R,4R,5S)-5-(4-aminopyrrolo[1,2-f][1,2,4]triazin-7-yl)-4-fluoro-3-hydroxy-4-methyltetrahydrofuran-2-yl)methyl tetrahydrogen diphosphate level at 10 uM after 2 to 24 hrs by LC-MS/MS analysis; assay type: cell-based; details: huh-7, 10 µM
[11] = Prodrug activation in human HuH7 cells infected with HCV genotype 1b assessed as ((2R,3R,4R,5S)-5-(4-aminopyrrolo[1,2-f][1,2,4]triazin-7-yl)-3,4-dihydroxy-4-methyltetrahydrofuran-2-yl)methyl tetrahydrogen triphosphate formation per million cells at 10 uM after 24 hrs by LC-MS/MS analysis; assay type: cell-based; details: huh-7, 24 h
How it was run: (§3)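 Huh-7 replicon cells grown in DMEM with 10% heat-inactivated FBS, penicillin-streptomycin and G418, plated to confluency (0.88×10^6 cells/well). Prodrug at 10 μM given as continuous incubation, sampled at 2, 6 and 24 h. Cells washed with ice-cold saline and extracted into 70% methanol overnight. Triphosphate quantified by LC-MS/MS (LLOQ 0.137 pmol/million cells). Duplicate wells, single experiment.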

Huh-7 = experiment: Cytotoxicity against human HuH7 cells; assay type: cell-based
[12] = Prodrug activation in human HuH7 cells infected with HCV genotype 1b assessed as((2R,3R,4R,5S)-5-(4-aminopyrrolo[1,2-f][1,2,4]triazin-7-yl)-3,4-dihydroxy-4-methyltetrahydrofuran-2-yl)methyl tetrahydrogen triphosphate formation per million cells at 10 uM after 6 hrs by LC-MS/MS analysis; assay type: cell-based; details: huh-7, 6 h; how it was run: as §3
[13] = Prodrug activation in human HuH7 cells infected with HCV genotype 1b assessed as ((2R,3R,4R,5S)-5-(4-aminopyrrolo[1,2-f][1,2,4]triazin-7-yl)-3,4-dihydroxy-4-methyltetrahydrofuran-2-yl)methyl tetrahydrogen triphosphate formation per million cells at 10 uM after 2 hrs by LC-MS/MS analysis; assay type: cell-based; details: huh-7, 2 h; how it was run: as §3
[14] = Hepatic extraction in human liver S9 fractions at 2 uM by LC-MS/MS analysis; assay type: ADME; details: liver S9 fractions, read-out: ERH
How it was run: (§4)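 Compound at 2 μM incubated with S9 fractions at 37 °C for 90 min with NADPH and UDPGA. Quenched with aqueous acetonitrile/methanol containing internal standard and analysed by LC-MS/MS. Half-life from an exponential fit assuming first-order kinetics. Hepatic extraction predicted from half-life using the well-stirred model.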

[15] = Half life in hamster plasma at 2 uM by LC-MS/MS analysis; assay type: ADME, cell-free; details: cricetinae, 2 µM; how it was run: as §2
[16] = Half life in hamster intestinal S9 fractions at 2 uM by LC-MS/MS analysis; assay type: ADME, Intestine; details: cricetinae, s9, 2 µM; 2 µM
[17] = Half life in human plasma at 2 uM by LC-MS/MS analysis; assay type: ADME, cell-free; how it was run: as §2
[18] = Hepatic extraction in hamster liver S9 fractions at 2 uM by LC-MS/MS analysis; assay type: ADME; details: cricetinae, liver S9 fractions; read-out: ERH; how it was run: as §4
Hepatitis C virus [19] = experiment: Antiviral activity against HCV genotype 1a infected in human HuH7 cells by luciferase reporter gene assay; assay type: functional, cell-based, Hepacivirus hominis, subtype 1a
[20] = Half life in human intestinal S9 fractions at 2 uM by LC-MS/MS analysis; assay type: ADME, Intestine; how it was run: as §4
Hepatitis C virus [21] = experiment: Antiviral activity against HCV genotype 4a infected in human HuH7 cells by luciferase reporter gene assay; assay type: functional, cell-based, Hepacivirus hominis; details: Hepatitis C virus, genotype 4a, Huh-7
[22] = Hepatitis C virus, genotype 1b, Huh-7

SMILES: CC[C@H](C)[C@@H]1NC(=O)CNC(=O)[C@@H]2Cc3c([nH]c4cc(O)ccc34)[S+]([O-])C[C@@H](NC(=O)CNC1=O)C(=O)N[C@@H](CC(N)=O)C(=O)N1C[C@H](O)C[C@H]1C(=O)NC([C@@H](C)[C@@H](O)CO)C(=O)N2 (stereo partly specified)
- IC50 [6]: 2.4 nM

SMILES: CCOC(=O)[C@H](C)NP(=O)(OC[C@H]1O[C@@H](c2ccc3c(N)ncnn23)[C@](C)(F)[C@@H]1O)Oc1ccccc1 (stereo partly specified)
- Drug metabolism [7]: < 0.137 pmol
- EC50 (Hepatitis C virus [8]; [22]): > 89000 nM
- Drug metabolism [9]: Metabolite_Detected
- Drug metabolism [10]: Metabolite_Notdetected

SMILES: CCOC(=O)[C@H](C)N[P@@](=O)(O)OC[C@H]1O[C@@](C#N)(c2ccc3c(N)ncnn23)[C@](C)(O)[C@@H]1O
- Drug metabolism [11]: 83 pmol
- Activity (Huh-7): Non-Toxic
- Drug metabolism [12]: 117 pmol
- EC50 (Hepatitis C virus [8]; [22]): 1450 nM
- Drug metabolism [13]: 26 pmol

Results, then the compound that gave them:

- solubility [1]: 306 µg/mL (≈ 614 µM)
- liver triphosphate concentration [2]: 0.53 µM
- Fa [3]: 10%
- Papp A→B at 10 µM [4]: 0.2 ×10⁻⁶ cm/s
- Stability (Plasma): Unstable
- Papp B→A at 10 µM [5]: 8.9 ×10⁻⁶ cm/s
SMILES: CC(C)OC(=O)[C@H](C)N[P@@](=O)(O)OC[C@H]1O[C@@](C#N)(c2ccc3c(N)ncnn23)[C@](C)(O)[C@@H]1O

- hepatic extraction ratio at 2 µM [14]: 0.79
- t1/2 [15]: > 13.2 h
- t1/2 [16]: 0.8 h
- solubility [1]: 538 µg/mL (≈ 930 µM)
- half-life at 2 µM [17]: 8.9 h
- liver triphosphate concentration [2]: 1.89 µM
- hepatic extraction ratio at 2 µM [18]: 0.93
- Fa [3]: > 70%
- EC50 (Hepatitis C virus [19]): 2300 nM
- half-life at 2 µM [20]: > 13.2 h
- Papp A→B at 10 µM [4]: 2.4 ×10⁻⁶ cm/s
- EC50 (Hepatitis C virus [21]): 380 nM
- Stability (Plasma): Unstable
- EC50 (Hepatitis C virus [8]): 18800 nM
- Papp B→A at 10 µM [5]: 9.7 ×10⁻⁶ cm/s
SMILES: CC(C)OC(=O)C1(NP(=O)(OC[C@H]2O[C@@H](c3cnc4c(N)ncnn34)[C@](C)(F)[C@@H]2O)Oc2ccccc2)CCC1 (stereo in doubt; 37)
